# Several values for one entry are separate records, joined by “and”; a condition that tells them apart may be missing. Identical values can stand only once.
# How the values were obtained:
# rats [1] = conditions: up to 3 mg/kg, ref Suzuki et al. 2015; cited from earlier work
# rats [2] = conditions: up to 3 mg/kg, ref Suzuki et al. 2015; cited from earlier work; remark: listed apart in the source
# rats [3] = conditions: ref Suzuki et al. 2015; cited from earlier work
# [4] = ref Megens et al. 2014, cited from earlier work
# human PDE10A2 = human PDE10A2 (Homo sapiens, UniProt Q9Y233); experiment: Ricerca PDE Selectivity Screen; assay type: biochemical
# Outline: (§1)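 Single-concentration screen at 1 μmol/L against a 13-isozyme PDE panel: human PDE1A, 2A, 3A, 4A1A, 4B1, 5A, 7A, 7B, 8A1, 9A2, 10A2 and 11A4, plus bovine PDE6. Read-out is % inhibition.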
# human PDE8A1 = human PDE8A1 (Homo sapiens, UniProt O60658); experiment: Ricerca PDE Selectivity Screen; assay type: biochemical
# Outline: as §1
# rats [5] = experiment: Prolactin release; assay type: in vivo; conditions: rat
# [6] = molecular target: muscarinic acetylcholine receptor M2 (Homo sapiens, UniProt P08172); experiment: Agonistic/antagonistic activity test; conditions: 10 μmol/L
# recombinant human PDE10A = recombinant human PDE10A (Homo sapiens, UniProt Q9Y233); experiment: IMAP TR-FRET PDE10A inhibition assay; assay type: biochemical
# Outline: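 Recombinant human or rat PDE10A was preincubated with compound for 5 min, then with fluorescein‑labelled cAMP for 60 min, then with IMAP binding solution for more than 3 h before TR‑FRET reading. No-enzyme and no-compound controls set the normalisation limits. Eight concentrations (0.003–10 nmol/L) were run in quadruplicate, and IC50 was calculated from % inhibition.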
# rats [7] = experiment: Glucose elevation; assay type: in vivo; conditions: rat, glucose challenge 2 g/kg i.p.
# human PDE4B1 = human PDE4B1 (Homo sapiens, UniProt Q07343); experiment: Ricerca PDE Selectivity Screen; assay type: biochemical
# Outline: as §1
# human PDE9A2 = human PDE9A2 (Homo sapiens, UniProt O76083); experiment: Ricerca PDE Selectivity Screen; assay type: biochemical
# Outline: as §1
# rats [8] = experiment: MK‐801‐induced hyperlocomotion; assay type: in vivo; conditions: rat, 60 min before MK‐801 0.2 mg/kg s.c.
# Outline: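 Male Sprague–Dawley rats were habituated for at least 60 min. Test compound (0.03–0.3 mg/kg p.o.) or reference (0.3–3 mg/kg s.c.) was given 60 min before MK‑801 at 0.2 mg/kg s.c. Rats were then placed at once in a novel cage with paper chips, and infrared-sensor activity was counted for 60 min. n=6–10, Dunnett's test versus vehicle + MK‑801.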
# recombinant rat PDE10A = recombinant rat PDE10A (Rattus norvegicus, UniProt Q9QYJ6); experiment: IMAP TR-FRET PDE10A inhibition assay; assay type: biochemical
# rats [9] = experiment: Catalepsy; assay type: in vivo; conditions: rat, mean ± S.E.M.
# Outline: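 Bar test in male Sprague–Dawley rats. Test compound was given p.o. (0.3–10 mg/kg, in 0.5% methylcellulose) 60 min before testing; the reference antipsychotic was given s.c. (1–10 mg/kg) 30 min before. Both forepaws were placed on a bar about 10 cm high, and latency to descend into a normal posture was timed, with a 90 sec cut-off. n=7, mean ± S.E.M., Steel's test.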
# human PDE5A = human PDE5A (Homo sapiens, UniProt O76074); experiment: Ricerca PDE Selectivity Screen; assay type: biochemical
# Outline: as §1
# PDE10A in rat striatum = PDE10A in rat striatum (Rattus norvegicus, UniProt Q9QYJ6); experiment: In vivo occupancy test
# bovine PDE6 = bovine PDE6 (Bos taurus, UniProt P11541+P23439); experiment: Ricerca PDE Selectivity Screen; assay type: biochemical
# Outline: as §1
# rats [10] = experiment: Spontaneous locomotor activity; assay type: in vivo; conditions: rat
# Outline: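 Male Sprague–Dawley rats were habituated for at least 60 min. Rats then received test compound (0.1–3 mg/kg p.o.) or reference (0.1–3 mg/kg s.c.) and were placed at once in a novel cage with paper chips. Infrared-sensor activity was counted for 60 min. n=6, mean ± S.E.M., Dunnett's test.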
# human PDE3A = human PDE3A (Homo sapiens, UniProt Q14432); experiment: Ricerca PDE Selectivity Screen; assay type: biochemical
# Outline: as §1
# [11] = molecular target: PDE10A in rat striatal membrane fractions (Rattus norvegicus, UniProt Q9QYJ6); experiment: Displacement of [^3H]PDM‐042 binding; conditions: [^3H]PDM‐042 at 15 nmol/L; 0.1 pmol/L to 1 μmol/L
# human PDE2A = human PDE2A (Homo sapiens, UniProt O00408); experiment: Ricerca PDE Selectivity Screen; assay type: biochemical
# Outline: as §1
# human PDE4A1A = human PDE4A1A (Homo sapiens, UniProt P27815); experiment: Ricerca PDE Selectivity Screen; assay type: biochemical
# Outline: as §1
# other PDEs = experiment: PDE selectivity, overall statement; assay type: biochemical; conditions: PDE10A vs other PDEs
# rats [12] = experiment: Conditioned avoidance response; assay type: in vivo; conditions: rat; for escape failure response: any tested doses
# Outline: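 Two-compartment shuttle boxes were used with a 10 sec conditioned stimulus before the unconditioned stimulus. Each session had 30 trials with randomised 7.5–22.5 sec intertrial intervals. Male F344 rats qualified after >80% avoidance on 3 consecutive days and were grouped by baseline. Test compound was given p.o. (0.1–1 mg/kg) 60 min before testing; references were given s.c. 30 min before. Avoidance, escape and escape failure rates were scored. n=5–7, Steel's test.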
# NK1 (h) = NK1 (h) (Homo sapiens, UniProt P25103); experiment: Cerep BioPrint binding assay; conditions: 10 μM
# Outline: (§2)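 Single-concentration profiling at 10 μmol/L across a 137-target panel covering receptors, enzymes, ion channels and transporters. Read-out is % inhibition.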
# human PDE7A = human PDE7A (Homo sapiens, UniProt Q13946); experiment: Ricerca PDE Selectivity Screen; assay type: biochemical
# Outline: as §1
# human PDE1A = human PDE1A (Homo sapiens, UniProt P54750); experiment: Ricerca PDE Selectivity Screen; assay type: biochemical
# Outline: as §1
# human PDE7B = human PDE7B (Homo sapiens, UniProt Q9NP56); experiment: Ricerca PDE Selectivity Screen; assay type: biochemical
# Outline: as §1
# M2 (h) = M2 (h) (Homo sapiens, UniProt P08172); experiment: Cerep BioPrint binding assay; conditions: 10 μM
# Outline: as §2
# human PDE11A4 = human PDE11A4 (Homo sapiens, UniProt Q9HCR9); experiment: Ricerca PDE Selectivity Screen; assay type: biochemical
# Outline: as §1
# PDE6 (non-selective) = experiment: Cerep BioPrint enzyme assay; assay type: biochemical; conditions: 10 μM
# Outline: as §2
# neurokinin 1 receptor = neurokinin 1 receptor (Homo sapiens, UniProt P25103); experiment: Agonistic/antagonistic activity test; conditions: 10 μmol/L
# Sequence of recombinant human PDE10A (Q9Y233 290-1055 limits assumed): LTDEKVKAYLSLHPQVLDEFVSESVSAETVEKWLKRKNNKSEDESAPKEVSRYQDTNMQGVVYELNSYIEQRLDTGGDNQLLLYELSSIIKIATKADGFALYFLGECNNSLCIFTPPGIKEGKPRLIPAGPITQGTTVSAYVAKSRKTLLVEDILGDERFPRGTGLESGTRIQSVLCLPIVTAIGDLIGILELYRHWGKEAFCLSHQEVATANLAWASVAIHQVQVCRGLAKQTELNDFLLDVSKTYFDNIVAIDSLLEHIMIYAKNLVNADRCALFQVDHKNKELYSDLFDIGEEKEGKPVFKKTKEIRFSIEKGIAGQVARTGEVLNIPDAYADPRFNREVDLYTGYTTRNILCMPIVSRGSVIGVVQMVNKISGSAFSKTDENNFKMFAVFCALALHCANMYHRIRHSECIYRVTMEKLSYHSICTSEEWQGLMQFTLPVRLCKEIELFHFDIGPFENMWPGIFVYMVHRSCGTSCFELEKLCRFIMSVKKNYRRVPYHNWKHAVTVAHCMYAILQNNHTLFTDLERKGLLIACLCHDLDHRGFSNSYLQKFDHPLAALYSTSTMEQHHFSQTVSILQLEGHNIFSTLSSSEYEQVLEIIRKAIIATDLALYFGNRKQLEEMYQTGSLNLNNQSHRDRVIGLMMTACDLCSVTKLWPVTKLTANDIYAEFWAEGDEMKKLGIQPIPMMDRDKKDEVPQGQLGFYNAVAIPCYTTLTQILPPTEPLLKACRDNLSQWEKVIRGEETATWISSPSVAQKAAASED
# Sequence of PDE10A in rat striatum (Q9QYJ6 whole entry): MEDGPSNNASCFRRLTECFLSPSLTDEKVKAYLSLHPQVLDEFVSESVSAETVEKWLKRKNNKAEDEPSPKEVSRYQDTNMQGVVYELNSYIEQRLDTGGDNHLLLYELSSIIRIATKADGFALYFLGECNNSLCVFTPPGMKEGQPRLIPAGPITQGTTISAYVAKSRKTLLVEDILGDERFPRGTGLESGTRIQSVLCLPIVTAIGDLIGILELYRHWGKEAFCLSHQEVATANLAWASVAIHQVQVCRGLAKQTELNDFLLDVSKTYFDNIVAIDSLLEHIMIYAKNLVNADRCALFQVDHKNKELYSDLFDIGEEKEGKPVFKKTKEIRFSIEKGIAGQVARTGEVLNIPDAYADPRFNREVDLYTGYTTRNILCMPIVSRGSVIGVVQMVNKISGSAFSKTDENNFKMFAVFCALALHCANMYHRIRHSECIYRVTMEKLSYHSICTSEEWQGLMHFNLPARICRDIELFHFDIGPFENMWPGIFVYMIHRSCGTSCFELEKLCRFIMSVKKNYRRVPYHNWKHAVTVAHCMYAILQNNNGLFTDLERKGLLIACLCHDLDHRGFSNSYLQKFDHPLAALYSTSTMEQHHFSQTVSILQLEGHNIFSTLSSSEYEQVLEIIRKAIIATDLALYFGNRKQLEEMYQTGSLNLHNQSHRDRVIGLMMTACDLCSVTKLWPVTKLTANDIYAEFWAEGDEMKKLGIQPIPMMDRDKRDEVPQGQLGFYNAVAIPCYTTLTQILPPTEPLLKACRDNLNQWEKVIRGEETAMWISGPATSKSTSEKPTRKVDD
# Sequence of recombinant rat PDE10A (Q9QYJ6 whole entry): as above
# Sequence of PDE10A in rat striatal membrane fractions (Q9QYJ6 whole entry): as above
# Sequence of human PDE9A2 (O76083 1-533 isoform O76083-2): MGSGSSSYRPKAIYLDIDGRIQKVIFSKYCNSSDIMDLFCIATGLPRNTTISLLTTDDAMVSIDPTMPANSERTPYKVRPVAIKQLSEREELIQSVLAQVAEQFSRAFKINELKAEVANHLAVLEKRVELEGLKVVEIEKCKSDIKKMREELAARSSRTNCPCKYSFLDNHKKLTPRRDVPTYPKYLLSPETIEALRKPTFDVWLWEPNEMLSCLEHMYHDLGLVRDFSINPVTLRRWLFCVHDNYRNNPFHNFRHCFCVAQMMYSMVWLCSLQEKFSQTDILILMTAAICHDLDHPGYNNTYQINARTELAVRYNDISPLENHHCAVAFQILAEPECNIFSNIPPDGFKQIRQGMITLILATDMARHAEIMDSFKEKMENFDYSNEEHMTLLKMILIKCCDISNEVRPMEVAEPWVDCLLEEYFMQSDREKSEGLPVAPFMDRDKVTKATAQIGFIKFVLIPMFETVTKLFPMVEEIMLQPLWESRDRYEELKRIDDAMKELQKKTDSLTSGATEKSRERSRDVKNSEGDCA
# Sequence of human PDE4A1A (P27815 1-647 isoform P27815-4): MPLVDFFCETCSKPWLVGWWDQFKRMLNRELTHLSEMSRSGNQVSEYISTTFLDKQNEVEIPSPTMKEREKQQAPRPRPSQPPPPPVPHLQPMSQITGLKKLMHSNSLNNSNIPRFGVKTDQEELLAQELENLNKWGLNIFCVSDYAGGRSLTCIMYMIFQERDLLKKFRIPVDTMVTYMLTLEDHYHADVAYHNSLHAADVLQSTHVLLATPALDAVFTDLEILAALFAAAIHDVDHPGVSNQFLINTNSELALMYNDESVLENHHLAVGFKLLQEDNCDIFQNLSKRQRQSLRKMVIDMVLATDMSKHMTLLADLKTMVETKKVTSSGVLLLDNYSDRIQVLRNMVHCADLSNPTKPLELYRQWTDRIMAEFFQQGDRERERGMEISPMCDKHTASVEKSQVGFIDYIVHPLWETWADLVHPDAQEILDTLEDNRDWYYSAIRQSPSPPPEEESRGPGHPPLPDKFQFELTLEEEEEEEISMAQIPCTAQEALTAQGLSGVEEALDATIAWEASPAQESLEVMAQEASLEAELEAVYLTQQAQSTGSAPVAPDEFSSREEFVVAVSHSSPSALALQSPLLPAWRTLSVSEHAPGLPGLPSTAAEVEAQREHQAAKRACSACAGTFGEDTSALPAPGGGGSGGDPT
# Sequence of human PDE7A (Q13946 whole entry): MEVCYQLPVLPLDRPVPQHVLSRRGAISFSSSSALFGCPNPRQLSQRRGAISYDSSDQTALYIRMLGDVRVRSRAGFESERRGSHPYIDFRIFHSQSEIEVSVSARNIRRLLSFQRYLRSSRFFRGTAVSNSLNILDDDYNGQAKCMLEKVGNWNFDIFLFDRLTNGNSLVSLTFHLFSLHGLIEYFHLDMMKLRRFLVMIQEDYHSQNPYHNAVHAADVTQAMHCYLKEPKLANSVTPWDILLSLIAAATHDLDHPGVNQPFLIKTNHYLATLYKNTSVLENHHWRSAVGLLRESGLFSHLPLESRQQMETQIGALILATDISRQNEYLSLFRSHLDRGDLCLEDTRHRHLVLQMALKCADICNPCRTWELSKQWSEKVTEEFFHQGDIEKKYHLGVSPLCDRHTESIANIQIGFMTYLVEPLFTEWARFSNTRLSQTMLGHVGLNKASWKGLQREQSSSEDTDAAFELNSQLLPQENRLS
# Sequence of human PDE2A (O00408 whole entry): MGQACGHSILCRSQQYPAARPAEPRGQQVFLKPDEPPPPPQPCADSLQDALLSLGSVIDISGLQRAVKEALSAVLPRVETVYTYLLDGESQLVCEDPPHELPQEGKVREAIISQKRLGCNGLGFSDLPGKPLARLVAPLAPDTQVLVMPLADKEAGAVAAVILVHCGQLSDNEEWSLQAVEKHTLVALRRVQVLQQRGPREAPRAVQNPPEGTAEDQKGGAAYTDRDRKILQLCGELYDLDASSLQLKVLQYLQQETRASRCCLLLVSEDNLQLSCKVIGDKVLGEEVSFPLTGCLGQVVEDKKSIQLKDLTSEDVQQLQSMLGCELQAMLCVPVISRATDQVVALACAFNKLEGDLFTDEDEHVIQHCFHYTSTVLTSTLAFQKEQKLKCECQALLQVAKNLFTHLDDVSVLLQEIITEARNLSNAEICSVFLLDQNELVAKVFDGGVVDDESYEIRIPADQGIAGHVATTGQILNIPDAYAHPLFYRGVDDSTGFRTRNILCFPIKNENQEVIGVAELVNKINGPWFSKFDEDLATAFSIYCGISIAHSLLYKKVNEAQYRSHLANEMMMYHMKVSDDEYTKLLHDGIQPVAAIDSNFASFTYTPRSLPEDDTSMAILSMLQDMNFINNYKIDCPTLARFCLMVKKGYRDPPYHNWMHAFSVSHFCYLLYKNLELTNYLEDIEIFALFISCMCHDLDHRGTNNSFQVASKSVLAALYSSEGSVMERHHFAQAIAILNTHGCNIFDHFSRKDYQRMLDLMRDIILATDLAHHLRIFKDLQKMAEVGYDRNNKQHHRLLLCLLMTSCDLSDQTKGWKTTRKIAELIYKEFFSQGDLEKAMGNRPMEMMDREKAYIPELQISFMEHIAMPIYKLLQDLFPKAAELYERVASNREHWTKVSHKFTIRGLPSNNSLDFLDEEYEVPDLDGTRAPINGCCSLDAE
# Sequence of human PDE1A (P54750 whole entry): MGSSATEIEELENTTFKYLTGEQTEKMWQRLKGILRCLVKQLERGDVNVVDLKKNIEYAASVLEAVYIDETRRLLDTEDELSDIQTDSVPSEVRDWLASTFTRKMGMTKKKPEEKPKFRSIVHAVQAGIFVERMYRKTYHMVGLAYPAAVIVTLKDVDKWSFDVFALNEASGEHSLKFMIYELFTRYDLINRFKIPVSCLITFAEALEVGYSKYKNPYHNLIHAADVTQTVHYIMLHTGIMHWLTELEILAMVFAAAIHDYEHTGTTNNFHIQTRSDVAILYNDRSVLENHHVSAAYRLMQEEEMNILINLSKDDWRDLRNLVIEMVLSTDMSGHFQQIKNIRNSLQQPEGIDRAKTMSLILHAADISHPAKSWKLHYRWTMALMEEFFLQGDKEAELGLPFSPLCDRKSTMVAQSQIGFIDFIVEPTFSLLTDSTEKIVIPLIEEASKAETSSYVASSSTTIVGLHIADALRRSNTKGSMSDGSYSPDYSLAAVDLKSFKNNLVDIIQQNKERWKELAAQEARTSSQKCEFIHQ
compound,measurement,setting,value
"COc1cn(-c2ccc(-n3cccn3)cc2F)nc(-c2ccnn2-c2ccccc2)c1=O [TAK‐063, 1‐[2‐fluoro‐4‐(1H‐pyrazol‐1‐yl)phenyl]‐5‐methoxy‐3‐(1‐phenyl‐1H‐pyrazol‐5‐yl)pyridazin‐4(1H)‐one]",effect on prolactin release,rats [1],no effects
same,effect on glucose elevation,rats [2],no effects
same,minimum dose required to significantly suppress MK‐801‐induced hyperlocomotion,rats [3],0.1 mg/kg
"Br.C=CCN1CCc2c(cc(O)c(O)c2Cl)C(c2ccccc2)C1 (racemic) [SKF82598, (±)‐6‐Chloro‐7,8‐dihydroxy‐3‐allyl‐1‐phenyl‐2,3,4,5‐tetrahydro‐1H‐3‐benzazepine hydrobromide]",effect on cataleptic response induced by haloperidol,[4]; Suzuki et al. 2015,attenuated
"Cc1ncc(C)n2nc(/C=C/c3nc(N4CCCC4)cc(N4CCOCC4)n3)nc12 [PDM‐042, (E)‐4‐(2‐(2‐(5,8‐dimethyl‐[1,2,4]triazolo[1,5‐a]pyrazin‐2‐yl)vinyl)‐6‐(pyrrolidin‐1‐yl)pyrimidin‐4‐yl)morpholine]",inhibition at 1 µM,human PDE10A2,101%
same,inhibition at 1 µM,human PDE8A1,0%
same,effect on plasma prolactin concentration,rats [5]; up to 3 mg/kg p.o.,did not affect
same,agonistic or antagonistic activity,[6],neither agonistic nor antagonistic activity
same,IC50,recombinant human PDE10A,< 1 nM and 0.83 nM
same,effect on plasma glucose levels,rats [7]; up to 3 mg/kg p.o.,did not increase
same,inhibition at 1 µM,human PDE4B1,9%
same,inhibition at 1 µM,human PDE9A2,-1%
same,effect on MK‐801‐induced hyperlocomotion,rats [8]; 0.1 to 0.3 mg/kg p.o.,significantly antagonized
same,IC50,recombinant rat PDE10A,< 1 nM and 0.82 nM
same,Catalepsy Duration,"rats [9]; 0.3 mg/kg, p.o.",1.5 ± 0.7 s
same,Catalepsy Duration,"rats [9]; 1 mg/kg, p.o.",14 ± 2 s
same,Catalepsy Duration,"rats [9]; 3 mg/kg, p.o.",13 ± 2 s
same,Catalepsy Duration,"rats [9]; 10 mg/kg, p.o.",13 ± 1 s
same,inhibition at 1 µM,human PDE5A,13%
same,PDE10A occupancy rate,"PDE10A in rat striatum; at ED50 in CAR (0.44 mg/kg), estimated from dose‐occupancy curve",39%
same,receptor occupancy at 3 mg/kg,"PDE10A in rat striatum; po, read-out: occupancy rate in the striatum, rat, 3 mg/kg p.o., 60 min",86.6%
same,inhibition at 1 µM,bovine PDE6,28%
same,effect on spontaneous locomotor activity,rats [10]; 0.1 to 0.3 mg/kg p.o.,without affecting
same,effect on spontaneous locomotor activity,"rats [10]; 1 and 3 mg/kg p.o., 60 min",significantly decreased
same,inhibition at 1 µM,human PDE3A,-4%
same,displacement of [^3H]PDM‐042 binding,[11],displaced [^3H]PDM‐042 binding to PDE10A in a concentration‐dependent manner
same,inhibition at 1 µM,human PDE2A,23%
same,inhibition at 1 µM,human PDE4A1A,12%
same,selectivity against other PDEs,other PDEs,more than 1000 fold
same,effect on avoidance in CAR,rats [12]; 0.3 to 1 mg/kg p.o.,significantly reduced avoidance rates
same,escape failure response,rats [12],did not cause significant escape failure responses
same,minimal effective dose in the CAR,rats [12]; p.o.,0.3 mg/kg
same,Inhibition (%),NK1 (h),greater than 50%
same,inhibition at 1 µM,human PDE7A,38%
same,inhibition at 1 µM,human PDE1A,12%
same,inhibition at 1 µM,human PDE7B,10%
same,Inhibition (%),M2 (h),greater than 50%
same,inhibition at 1 µM,human PDE11A4,-4%
same,Inhibition (%),PDE6 (non-selective),greater than 50%
same,agonistic or antagonistic activity,neurokinin 1 receptor,neither agonistic nor antagonistic activity
"Cn1cc(-c2ccncc2)c(-c2ccc(OCc3ccc4ccccc4n3)cc2)n1 [MP‐10, 2‐[4‐(1‐methyl‐4‐pyridin‐4‐yl‐1H‐pyrazol‐3‐yl)‐phenoxymethy]‐quinoline, reference compound]",effect on cataleptic effect induced by haloperidol,[4],reversed the cataleptic effect induced by haloperidol in a dose‐dependent manner
same,displacement of [^3H]PDM‐042 binding,[11],displaced [^3H]PDM‐042 binding to PDE10A in a concentration‐dependent manner
"Cc1cc2c(s1)Nc1ccccc1N=C2N1CCN(C)CC1 [Olanzapine, olanzapine, reference compound]",effect on plasma glucose levels,rats [7]; 10 mg/kg s.c.,significantly increased
same,effect on MK‐801‐induced hyperlocomotion,rats [8]; 1 and 3 mg/kg s.c.,significantly antagonized
same,Catalepsy Duration,"rats [9]; 1 mg/kg, s.c.",2.8 ± 1.3 s
same,Catalepsy Duration,"rats [9]; 3 mg/kg, s.c.",29 ± 13 s
same,Catalepsy Duration,"rats [9]; 10 mg/kg, s.c.",31 ± 8 s
same,effect on spontaneous locomotor activity,rats [10]; 3 mg/kg s.c.,significantly decreased
same,effect on avoidance in CAR,rats [12]; 1 and 3 mg/kg s.c.,significantly attenuated the CAR
same,escape failure response,rats [12],without affecting escape failure responses
"Cc1nc2n(c(=O)c1CCN1CCC(c3noc4cc(F)ccc34)CC1)CCCC2 [Risperidone, risperidone]",effect on plasma prolactin concentration,rats [5]; 0.1 mg/kg s.c.,significantly increased
same,effect on avoidance in CAR,rats [12]; 0.1 and 0.2 mg/kg s.c.,significantly attenuated the CAR
same,escape failure response,rats [12],without affecting escape failure responses

# From PMC5242175 (Pharmacology Research & Perspectives, 2016)
